Screening results: PubChem, several laboratories
Shown are actives, neighbours in structure and some others; about 2.9% of the full set was active somewhere.
GalR3 antagonist = GalR3 antagonists in HEK293 cells, primary screen, cell-based, fluorescence readout; Galanin receptor type 3 (Homo sapiens), O60755; HEK293 GalR3-CNG cAMP membrane potential fluorescence; galR3 body fused to GalR1 C-terminus; inhibition, % at 3 µM; 360,000 tested, 0.44% active; AID 651719, 2012;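 active means inhibition above the screen-wide average plus 3 SD, cut at about 13% in these data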;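 further: forskolin and galanin both at EC90 stimulate the cells; cAMP rise reported by CNG channel membrane potential dye signal; 0% = forskolin plus galanin with DMSO and 100% = forskolin alone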
Target sequence (O60755 1-299 limits assumed): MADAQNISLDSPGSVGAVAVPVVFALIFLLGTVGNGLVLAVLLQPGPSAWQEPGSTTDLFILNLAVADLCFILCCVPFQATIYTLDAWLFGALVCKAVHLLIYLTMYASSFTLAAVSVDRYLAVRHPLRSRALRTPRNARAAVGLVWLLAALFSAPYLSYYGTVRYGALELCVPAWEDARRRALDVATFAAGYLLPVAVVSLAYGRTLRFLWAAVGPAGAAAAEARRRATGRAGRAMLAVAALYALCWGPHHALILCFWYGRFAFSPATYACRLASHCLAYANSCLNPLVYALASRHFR
MC4R antag cAMP = MC4R antagonists of cAMP signaling, primary screen, cell-based, TR-FRET, antagonist arm of biased-ligand search | inhibition, % at 6.5 µM | Melanocortin receptor 4 (Homo sapiens), P32245 | MC4R-expressing cells, MTII-stimulated cAMP, LANCE TR-FRET | 360,000 tested, 0.48% active;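 active means inhibition above its plate's cutoff, the mean of tested wells on that plate plus 3 SD, cut at about 29% in these data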;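 further: 0% = Melanotan II alone and 100% = Melanotan II plus saturating MCL0020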
Target sequence (P32245 whole entry, looked up): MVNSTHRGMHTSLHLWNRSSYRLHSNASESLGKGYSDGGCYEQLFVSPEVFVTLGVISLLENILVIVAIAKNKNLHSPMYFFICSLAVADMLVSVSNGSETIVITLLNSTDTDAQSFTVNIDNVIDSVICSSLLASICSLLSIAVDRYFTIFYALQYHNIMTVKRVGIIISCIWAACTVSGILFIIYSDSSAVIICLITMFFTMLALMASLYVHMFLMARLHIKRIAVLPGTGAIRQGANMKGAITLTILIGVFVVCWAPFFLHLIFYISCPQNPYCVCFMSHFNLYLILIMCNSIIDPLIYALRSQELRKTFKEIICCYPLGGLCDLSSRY
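Test system: U2OS cells stably expressing human melanocortin 4 receptor (MC4R); also added: Melanotan II challenge; compound: 6.5 µM single dose; timing: 30-min compound preincubation, 1-h Melanotan II challenge, 1-h detection, room temperature; signal: Eu-cAMP/anti-cAMP TR-FRET, emission 671 nm; repeats: one well per compound, no replicates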
H9c2 TAG inh = inhibitors of triacylglycerol accumulation, primary screen, cell-based, uHTS, fluorescence, H9c2. inhibition, % at 12.5 µM. 230,000 tested, 0.66% active. H9c2 cells, Nile Red lipid (TAG) fluorescence; cells loaded with 200 µM oleic acid;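 active means pattern-corrected inhibition of lipid staining of at least 50% with the nuclear-stain viability signal not falling by more than 50%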;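 further: 0% = DMSO wells and 100% = triacsin C control wells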
Calb FLC = C. albicans growth inhibition with fluconazole, primary screen, CaCi-2 strain, Alamar Blue fluorescence; C. albicans CaCi-2 + fluconazole, 48 h; growth inhibition, % (test concentration not listed); 300,000 tested, 0.57% active; AID 1979, 2009;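 active means growth inhibition above about 58% in most replicates, limit read from the data, passing the limit was not always enough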;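 further: all wells also contain fluconazole at 8 µg/ml as a sub-toxic cotreatment; 0% = median of DMSO wells and 100% = median of geldanamycin control wells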
MC4R barr agon = MC4R agonists recruiting beta-arrestin, primary screen, cell-based, luminescence, agonist arm of biased-ligand search | 360,000 tested, 0.98% active | Melanocortin receptor 4 (Homo sapiens), P32245 | U2OS MC4R beta-arrestin complementation; percent of melanotan II response, DMSO zero | activation, % at 8.9 µM;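 active means activation above a per-plate cutoff, the mean activation of sample wells on that plate plus 3 SD, cut at about 8% in these data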
Efflux pump mplx = inhibitors of Candida efflux pumps in yeast, primary screen, S. cerevisiae, Nile Red, multiplex. S. cerevisiae Candida pump triplex. inhibition, % at 10 µM. 330,000 tested, 0.44% active;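 active means plate passing quality check with inhibition over a set limit, or well fluorescence over plate mean plus 4 SD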;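 further: Nile Red retained in pooled yeast measured as flow cytometry median fluorescence; 0% = buffer negative control and 100% = Enniatin B positive control; higher means more Nile Red kept so more efflux inhibition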
Yeast cmpd fluor = counter-screen for efflux pump inhibitors: compound fluorescence. S. cerevisiae AD/pABC3, flow cytometry. fluorescence ratio to DMSO, % at 10 µM. 1,700 tested, 4% active. shares compounds with Efflux pump mplx;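 active means fluorescence ratio to DMSO above its plate's cutoff, the plate mean ratio plus 5 SD, cut at about 210% in these data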;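 further: unstained yeast with no Nile Red so the signal is compound autofluorescence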
CaMdr1 efflux inh = inhibitors of Candida albicans Mdr1 efflux, confirmation, flow cytometry, singleplex, Cherry Pick1 set. S. cerevisiae AD/CaMDR1, Nile Red efflux. inhibition, % at 10 µM. shares compounds with Efflux pump mplx. 1,700 tested, 1% active; in the data active means inhibition above about 26%;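 further: 0% = DMSO vehicle and 100% = reference inhibitor; higher means more Nile Red retained so more efflux inhibition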
CaCdr2 efflux inh = inhibitors of Candida albicans Cdr2 efflux pump, confirmation, S. cerevisiae AD/CaCDR2, flow cytometry, cherry pick 1, singleplex. shares compounds with Efflux pump mplx. Nile Red retention. Nile Red retention ratio vs DMSO, % at 10 µM. 1,700 tested, 4% active. AID 588520, 2011; in the data active means Nile Red retention ratio vs DMSO above about 190%;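 further: higher ratio means more blocking of Cdr2 efflux of the dye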
Cdr1 pump inh = inhibitors of Candida albicans Cdr1 efflux pump, confirmation, S. cerevisiae AD/CaCDR1, flow cytometry, cherry pick 1, singleplex; inhibition, % at 10 µM; 1,700 tested, 1% active; shares compounds with Efflux pump mplx; AID 588522, 2011; Nile Red efflux;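 active means inhibition above the screen-wide mean plus twice its standard deviation, cut at about 32% in these data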
* marks the source's active call; other numbers are inactive results; . = no result shown.

SMILES	GalR3 antagonist	MC4R antag cAMP	H9c2 TAG inh	Calb FLC	MC4R barr agon	Efflux pump mplx	Yeast cmpd fluor	CaMdr1 efflux inh	CaCdr2 efflux inh	Cdr1 pump inh
Cc1ccc(S(=O)(=O)Cn2nnnc2C(CC(C)C)N2CCN(C)CC2)cc1 (configuration not stated)	0	3	1	1	3	0	.	.	.	.
COC(=O)c1ccc(CN2CCC(Oc3cccc(C(=O)N4CCCC4)c3)CC2)cc1	-5	-7	-15	-10	1	5.3*	116	0	117	0
COc1ccc(CCNC(=O)C2CCN(S(=O)(=O)N3CCC4(CC3)OCCO4)CC2)cc1OC	6	2	.	-8	-3	1.3*	103	0	105	0
O=C(NNC(=S)NC(=O)c1ccccc1[N+](=O)[O-])c1ccccc1[N+](=O)[O-]	-10	3	.	4	-1	0	.	.	.	.
CCC(C)(C)NC(=O)C(c1ccccc1F)N(C(=O)c1ccn[nH]1)c1ccccc1 (configuration not stated)	-2	4	-9	5	0	0.4*	93	0	108	0
Cc1cc(C)n2c(SCC(=O)N(C)C3CCS(=O)(=O)C3)nnc2n1 (configuration not stated)	-6	6	-13	1	-1	0.6*	110	0	109	0
C=CC[C@H](CC(=O)NCCO)C(=O)N[C@H](COC(=O)[C@@H](CC=C)CC(=O)OC(C)(C)C)Cc1ccccc1	-5	7	8	.	1	0	.	.	.	.
CCCCCNC(=O)C(c1cc2ccccc2o1)n1c(=O)c(-c2cc3ccccc3[nH]2)nc2ccccc21 (configuration not stated)	-4	.	.	.	.	.	.	.	.	.
COc1ccccc1NC(=O)N1CCC(C(=O)c2ccc(F)cc2)CC1	-6	-6	.	-1	-2	7.5*	103	0	101	0
O=C(NCc1ccncc1)[C@@H]1CCCN1C(=O)[C@H]1CCCN1C(=O)c1cccc2ccccc12	0	.	.	.	.	.	.	.	.	.
O=C(CCCc1c[nH]c2ccccc12)NCC1COc2ccccc2O1 (configuration not stated)	-3	3	4	2	-3	0	.	.	.	.
COc1ccc(S(=O)(=O)N2CCCC(C(=O)N3CCN(Cc4ccccc4)CC3)C2)cc1Cl (configuration not stated)	-8	2	0	.	-1	.	.	.	.	.
Cn1c(SCC(=O)Nc2ccc3nc(SCC(=O)NC4CC4)sc3c2)nnc1-c1ccccc1	-4	10	.	4	-1	1.1*	100	0	123	0
COCCn1c(=S)[nH]c2sc3c(c2c1=O)CCCC3	-10	14	.	12	-2	1.1*	87	0	89	0
COC(=O)[C@]12C[C@H](CC(=O)NCCCN3CCCC3=O)C(=O)N(CCC3=CCCCC3)C1=C[C@H](C(C)(C)C)O[C@@H]2C	-3	.	.	.	.	.	.	.	.	.
COC(=O)[C@]1(C)N[C@H](c2ccc(-c3cccc(Cl)c3)cc2)[C@@H]2C(=O)N(C)C(=O)[C@@H]21	2	5	34	.	-1	0	.	.	.	.
COC(=O)[C@@]1(Cc2ccc(F)cc2)[C@H]2C(CC(=O)C(=O)N3CCCC3)C(=O)C[C@H]2CN1C(=O)c1ccccc1 (some centres not stated)	-5	.	.	.	.	.	.	.	.	.
COC(=O)[C@]12C[C@H](CC(=O)N3CCC(c4ccccc4)CC3)C(=O)N(Cc3ccc4c(c3)OCO4)C1=C[C@H](C(C)(C)C)O[C@@H]2C	-8	.	.	.	.	.	.	.	.	.
CCc1ccc(-c2cc3c(=O)n(CC(=O)NCCN4CCCCC4C)nc(C)n3n2)cc1 (configuration not stated)	-3	6	.	10	-3	1.0*	108	0	104	0
CCCCn1nnnc1C1(C)CCC(=O)N1CCOC (configuration not stated)	-4	.	.	.	.	.	.	.	.	.
C/C(=C\CNc1ncnc2nc[nH]c12)CO	-1	11	.	-4	-2	0	.	.	.	.
c1cc2ccc3ccc(CN4CCOCC4)c4ccc(c1)c2c34	-4	-4	.	9	3	1.1*	106	0	101	0
CCCCOc1ccc(-c2cc(C(=O)NNC(=S)NCC)c3ccccc3n2)cc1	.	4	.	72	-2	0	.	.	.	.
Cc1ccc(CSC2=Nc3ccccc3C3=NC(CC(=O)NCc4ccco4)C(=O)N23)cc1 (configuration not stated)	-3	-8	-34	9	-2	0.6*	99	0	114	0
COc1ccc(CCN(C)c2ccc(S(=O)(=O)N3CCCC3)cc2[N+](=O)[O-])cc1OC	-6	9	.	8	0	0	.	.	.	.
SMILES	GalR3 antagonist	MC4R antag cAMP	H9c2 TAG inh	Calb FLC	MC4R barr agon	Efflux pump mplx	Yeast cmpd fluor	CaMdr1 efflux inh	CaCdr2 efflux inh	Cdr1 pump inh
Cc1ccc(CCNC(=O)CCNS(=O)(=O)c2ccc3c(c2)c(=O)n(C)c(=O)n3C)cc1	-4	1	.	-3	-2	9.0*	100	0	89	0
O=C(Nc1ccc(N2CCOCC2)c(Cl)c1)c1ccc(Cl)cc1	-3	7	-4	19	0	0	.	.	.	.
COc1cc(/C=C/C(=O)OCC(=O)NCCc2ccccc2)cc(OC)c1OC	-5	10	-22	-10	0	0	.	.	.	.
Cc1ccc(C(=O)N(Cc2nc(-c3ccc(C)cc3)no2)C(C)C)cc1	3	12	.	-10	2	0	.	.	.	.
Cc1c(NC(=O)c2ncn[nH]2)cccc1-c1nc2ccccc2s1	-4	6	9	-6	0	6.2*	101	0	98	0
COc1cccc(OC(=O)c2ccccc2)c1OC(=O)c1ccccc1	-1	6	15	.	-1	.	.	.	.	.
CCCCC1Cc2[nH][nH]c(=O)c2C(c2ccc(F)cc2)O1 (configuration not stated)	6	.	.	.	.	.	.	.	.	.
CC(CCc1ccccc1)NC(=O)c1ccc(NC(=O)c2cccc(Br)c2)cc1 (configuration not stated)	-4	8	.	5	6	6.5*	99	0	127	0
Cc1ccc(CNC(=O)c2cc(-c3ccccc3)nn2CC2CC(c3cccnc3)=NO2)cc1 (configuration not stated)	-2	5	.	-5	-1	0.8*	102	0	106	0
